Experimental data from ChEMBL document CHEMBL1154329, “Structure and cytotoxicity of arnamial and related fungal sesquiterpene aryl esters” (J Nat Prod, 2009).
Activity calls are given as the source filed them. The rule behind the calls is not given here. Starred links: 1 amine or outer side, 2 acyl side, 3 side chain; linkers in the order of their positions; H or OH if unused. Positions of bridges follow the written chain, without caps; N, C: chain ends. Non-standard residues stand in square brackets, D forms with d. Residues, ends and D or L forms follow the SMILES beside them. Chains are numbered I, II in the order given. Actinocin(1to9) = Cc1c2oc3c(C)ccc(C(=O)[*:2])c3nc-2c(C(=O)[*:1])c(N)c1=O; NMeV = CN[C@H](C(=O)O)C(C)C; Sar = CNCC(=O)O

Tests used:
HCT-116 [1] = test: Cytotoxicity against human HCT116 cells at <=100 uM after 48 hrs by MTT assay; type: functional, cell-based
Outline: (§1)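 All four lines kept in RPMI 1640 with 10% FBS, 1% GlutaMAX, penicillin/streptomycin. Cells seeded at (2.5-5.0) × 10^4 per well and held overnight at 37 °C. Compounds added as 2-fold DMSO dilutions, top final concentration 100 µM, 0.5% DMSO final. Triplicates, 48 h, 37 °C, 5% CO2. MTT 1 mg/mL added for 3 h. IC50 is the mean of three replicate experiments.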

MCF7 [2] = test: Cytotoxicity against human MCF7 cells at <=100 uM after 48 hrs by MTT assay; type: functional, cell-based; outline: as §1
CCRF-CEM [3] = test: Cytotoxicity against human CCRF-CEM cells at <=100 uM after 48 hrs by MTT assay; type: functional, cell-based; outline: as §1
Jurkat [4] = test: Cytotoxicity against human Jurkat T cells at <=100 uM after 48 hrs by MTT assay; type: functional, cell-based; outline: as §1
MCF7 [5] = test: Cytotoxicity against human MCF7 cells after 48 hrs by MTT assay; type: functional, cell-based; settings: MCF7, 48 h; outline: as §1
Jurkat [6] = test: Induction of apoptosis in human Jurkat T cells assessed as activation of caspase3 at 10 uM after 6 hrs relative to control; type: functional
Outline: (§2)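 Jurkat T cells at 1 × 10^6 cells/mL treated for 6 h, then centrifuged at 4 °C, washed and homogenized. Caspase-3 activity read with DEVD-AMC substrate at 200 nM. Rate of fluorescence increase normalized to Bradford protein, expressed as fold over untreated cells. Three independent experiments.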

Jurkat [7] = test: Induction of apoptosis in human Jurkat T cells assessed as increase in DNA fragmentation at 10 uM after 6 hrs by ELISA relative to control; type: functional
Outline: (§3)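 Jurkat T cells at 1 × 10^6 cells/mL exposed for 6 h. DNA fragmentation measured as histone-DNA complexes by histone ELISA and expressed as fold increase over untreated cells.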

Jurkat [8] = test: Cytotoxicity against human Jurkat T cells after 48 hrs by MTT assay; type: functional, cell-based; outline: as §1
HCT-116 [9] = test: Cytotoxicity against human HCT116 cells after 48 hrs by MTT assay; type: functional, cell-based; settings: HCT-116, 48 h; outline: as §1
CCRF-CEM [10] = test: Cytotoxicity against human CCRF-CEM cells after 48 hrs by MTT assay; type: functional, cell-based; outline: as §1
Jurkat [11] = test: Induction of apoptosis in human Jurkat T cells assessed as activation of caspase3 at 0.3 uM after 6 hrs relative to control; type: functional; outline: as §2
Jurkat [12] = test: Induction of apoptosis in human Jurkat T cells assessed as increase in DNA fragmentation at 0.33 uM after 6 hrs by ELISA relative to control; type: functional; outline: as §3

SMILES: Cc1cc(O)cc(O)c1C(=O)O[C@@H]1C[C@]2(C)[C@H]3[C@@H](O)C(C)(C)C[C@@]3(O)C=C(CO)[C@]12O
- Activity (HCT-116 [1]): inactive
- Activity (MCF7 [2]): inactive
- Activity (CCRF-CEM [3]): inactive
- Activity (Jurkat [4]): inactive

SMILES: COc1cc(O)c(C(=O)O[C@@H]2C[C@@]3(C)C2=C(C=O)[C@@H](O)[C@@H]2CC(C)(C)C[C@@H]23)c(C)c1Cl [ARNAMIAL]
- IC50 (MCF7 [5]): 15.4 µM
- fold change (FC) (Jurkat [6]): 18.1
- fold change (FC) (Jurkat [7]): 4.5
- IC50 (Jurkat [8]): 3.93 µM
- IC50 (HCT-116 [9]): 10.7 µM
- IC50 (CCRF-CEM [10]): 8.91 µM

SMILES: Cc1cc(O)cc(O)c1C(=O)O
- Activity (HCT-116 [1]): inactive
- Activity (MCF7 [2]): inactive
- Activity (CCRF-CEM [3]): inactive
- Activity (Jurkat [4]): inactive

SMILES: Cc1cc(O)cc(O)c1C(=O)O[C@@H]1C[C@]2(C)[C@@H]3[C@H](C=C(C=O)[C@]12O)CC(C)(C)[C@@H]3O
- IC50 (MCF7 [5]): > 100 µM
- IC50 (Jurkat [8]): 86.2 µM
- IC50 (HCT-116 [9]): > 100 µM
- IC50 (CCRF-CEM [10]): 63.2 µM

SMILES: COc1cc(O)c(C(=O)O[C@@H]2C[C@]3(C)[C@H]4[C@@H](O)C(C)(C)C[C@@]4(O)C=C(CO)[C@]23O)c(C)c1Cl [MELLEOLIDE D]
- IC50 (MCF7 [5]): > 100 µM
- IC50 (Jurkat [8]): > 100 µM
- IC50 (HCT-116 [9]): > 100 µM
- IC50 (CCRF-CEM [10]): 61.7 µM

SMILES: Cc1c2oc3c(C)ccc(C(=O)N[C@@H]4C(=O)N[C@H](C(C)C)C(=O)N5CCC[C@H]5C(=O)N(C)CC(=O)N(C)[C@@H](C(C)C)C(=O)O[C@@H]4C)c3nc-2c(C(=O)N[C@@H]2C(=O)N[C@H](C(C)C)C(=O)N3CCC[C@H]3C(=O)N(C)CC(=O)N(C)[C@@H](C(C)C)C(=O)O[C@@H]2C)c(N)c1=O [DACTINOMYCIN] (I: T[dV]P[Sar][NMeV] / II: T[dV]P[Sar][NMeV]; ester I:1-I:C, II:1-II:C; linker I:N-II:N via Actinocin(1to9))
- fold change (FC) (Jurkat [11]): 5.7
- fold change (FC) (Jurkat [12]): 4.3

SMILES: COc1cc(C)c(C(=O)O[C@@H]2C[C@]3(C)[C@H]4[C@@H](O)C(C)(C)C[C@@]4(O)C=C(CO)[C@]23O)c(O)c1
- Activity (HCT-116 [1]): inactive
- Activity (MCF7 [2]): inactive
- Activity (CCRF-CEM [3]): inactive
- Activity (Jurkat [4]): inactive

SMILES: COc1cc(C)c(C(=O)O)c(O)c1
- Activity (HCT-116 [1]): inactive
- Activity (MCF7 [2]): inactive
- Activity (CCRF-CEM [3]): inactive
- Activity (Jurkat [4]): inactive

SMILES: Cc1cc(O)cc(O)c1C(=O)O[C@@H]1C[C@]2(C)[C@H]3[C@@H](O)C(C)(C)C[C@@]3(O)C=C(C=O)[C@]12O
- Activity (HCT-116 [1]): inactive
- Activity (MCF7 [2]): inactive
- Activity (CCRF-CEM [3]): inactive
- Activity (Jurkat [4]): inactive

SMILES: COc1cc(O)c(C(=O)O[C@@H]2C[C@]3(C)[C@H]4[C@@H](O)C(C)(C)C[C@@]4(O)C=C(C=O)[C@]23O)c(C)c1Cl [MELLEDONAL C]
- IC50 (MCF7 [5]): > 100 µM
- IC50 (Jurkat [8]): 58.8 µM
- IC50 (HCT-116 [9]): > 100 µM
- IC50 (CCRF-CEM [10]): 14.8 µM
